# Results: ChEMBL document CHEMBL1126988, “Quinolone antibacterials containing the new 7-[3-(1-aminoethyl)-1- pyrrolidinyl] side chain: the effects of the 1-aminoethyl moiety and its stereochemical configurations on potency and in vivo efficacy” (J Med Chem, 1993)
# How the values were obtained:
# Type in all cases: functional
# Enterobacter cloacae = assay: Minimum inhibitory concentration in vitro against Enterobacter cloacae MA 2646
# Streptococcus pyogenes [1] = assay: Minimum inhibitory concentration was evaluated in vitro against Streptococcus pyogenes C 203
# Outline: (§1)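 Standard microtitration broth assay against a panel of 10 Gram-positive and Gram-negative organisms. MIC read in µg/mL and averaged over multiple experiments.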
# Streptococcus pneumoniae = assay: Minimum inhibitory concentration was evaluated in vitro against Streptococcus pneumoniae SV-1; outline: as §1
# Staphylococcus aureus [2] = assay: Minimum inhibitory concentration was evaluated in vitro against Staphylococcus aureus UC 76; outline: as §1
# Staphylococcus aureus [3] = assay: Minimum inhibitory concentration was evaluated in vitro against Staphylococcus aureus H 228; outline: as §1
# Streptococcus pyogenes [4] = assay: Compounds were evaluated in vivo for antibacterial activity for mouse protection against Streptococcus pyogenes C 203 after oral administration; conditions: for ED50: Streptococcus pyogenes, C 203, po, read-out: PD50
# Klebsiella pneumoniae = assay: Minimum inhibitory concentration was evaluated in vitro against Klebsiella pneumoniae MGH2; outline: as §1
# Enterococcus faecalis = assay: Minimum inhibitory concentration was evaluated in vitro against Enterococcus faecalis MGH-2; outline: as §1
# Escherichia coli = assay: Antibacterial activity in vitro against Escherichia coli Vogel; outline: as §1
# Pseudomonas aeruginosa = assay: Minimum inhibitory concentration was evaluated in vitro against Pseudomonas aeruginosa UI-18; outline: as §1
# Streptococcus pyogenes [5] = assay: Antibacterial activity measured as mouse protection against Streptococcus pyogenes C 203 after subcutaneous administration; conditions: for ED50: Streptococcus pyogenes, C 203, sc, read-out: PD50
# Providencia rettgeri = assay: Minimum inhibitory concentration was evaluated in vitro against Providencia rettgeri M1771; outline: as §1
# [6] = Enterobacter cloacae, read-out: MIC
# [7] = Streptococcus pyogenes, read-out: MIC
# [8] = Streptococcus pneumoniae, read-out: MIC
# [9] = Staphylococcus aureus, read-out: MIC
# [10] = Klebsiella pneumoniae, read-out: MIC
# [11] = Enterococcus faecalis, read-out: MIC
# [12] = Escherichia coli, read-out: MIC
# [13] = Pseudomonas aeruginosa, read-out: MIC
# [14] = Providencia rettgeri, read-out: MIC
SMILES,MIC (Enterobacter cloacae),MIC (Streptococcus pyogenes [1]),MIC (Streptococcus pneumoniae),MIC (Staphylococcus aureus [2]),MIC (Staphylococcus aureus [3]),PD50 (Streptococcus pyogenes [4]),MIC (Klebsiella pneumoniae),MIC (Enterococcus faecalis),MIC (Pseudomonas aeruginosa),PD50 (Streptococcus pyogenes [5]),MIC (Enterobacter cloacae; [6]),MIC (Streptococcus pyogenes [1]; [7]),MIC (Streptococcus pneumoniae; [8]),MIC (Staphylococcus aureus [2]; [9]),MIC (Staphylococcus aureus [3]; [9]),MIC (Klebsiella pneumoniae; [10]),MIC (Enterococcus faecalis; [11]),MIC (Escherichia coli; [12]),MIC (Pseudomonas aeruginosa; [13]),MIC (Providencia rettgeri; [14]),further results
CN[C@H](C)[C@H]1CCN(c2c(F)c(N)c3c(=O)c(C(=O)O)cn(C4CC4)c3c2F)C1,0.2 µg/mL,0.2 µg/mL,0.2 µg/mL,0.05 µg/mL,0.1 µg/mL,13 mg/kg,0.8 µg/mL,0.2 µg/mL,3.1 µg/mL,13 mg/kg,–,–,–,–,–,–,–,–,–,–,MIC (Escherichia coli): 0.2 µg/mL; MIC (Providencia rettgeri): 0.8 µg/mL
CC(N)C1CCN(c2cc3c(c(N)c2F)c(=O)c(C(=O)O)cn3C2CC2)C1 (mixture of isomers),–,–,–,–,–,–,–,–,–,–,0.025 µg/mL,0.003 µg/mL,0.003 µg/mL,0.003 µg/mL,0.05 µg/mL,0.05 µg/mL,0.013 µg/mL,0.025 µg/mL,0.4 µg/mL,0.1 µg/mL,ED50 (Streptococcus pyogenes [4]): 18 mg/kg; ED50 (Streptococcus pyogenes [5]): 4 mg/kg
COc1c(N2CCC(CN)C2)c(F)cc2c(=O)c(C(=O)O)cn(C3CC3)c12 (stereo unspecified),–,–,–,–,–,–,–,–,–,–,0.05 µg/mL,0.003 µg/mL,0.003 µg/mL,0.003 µg/mL,0.025 µg/mL,0.1 µg/mL,0.013 µg/mL,0.05 µg/mL,0.8 µg/mL,0.1 µg/mL,ED50 (Streptococcus pyogenes [4]): 11 mg/kg; ED50 (Streptococcus pyogenes [5]): 0.6 mg/kg
"C[C@H](N)[C@H]1CCN(c2c(F)c(N)c3c(=O)c(C(=O)O)cn(C4CC4)c3c2F)C1 (stereo in doubt; 32F-S,R)",0.1 µg/mL,0.013 µg/mL,0.013 µg/mL,0.006 µg/mL,0.025 µg/mL,14 mg/kg,0.1 µg/mL,0.05 µg/mL,0.8 µg/mL,4 mg/kg,–,–,–,–,–,–,–,–,–,–,MIC (Escherichia coli): 0.05 µg/mL; MIC (Providencia rettgeri): 0.2 µg/mL
C[C@@H](N)[C@@H]1CCN(c2nc3c(cc2F)c(=O)c(C(=O)O)cn3-c2ccc(F)cc2F)C1,–,–,–,–,–,–,–,–,–,–,0.1 µg/mL,0.05 µg/mL,0.1 µg/mL,0.025 µg/mL,0.1 µg/mL,0.2 µg/mL,0.1 µg/mL,0.1 µg/mL,1.6 µg/mL,0.4 µg/mL,–
NCC1CCN(c2nc3c(cc2F)c(=O)c(C(=O)O)cn3-c2ccc(F)cc2F)C1 (stereo unspecified),–,–,–,–,–,–,–,–,–,–,0.05 µg/mL,0.025 µg/mL,0.025 µg/mL,0.013 µg/mL,0.05 µg/mL,0.1 µg/mL,0.025 µg/mL,0.05 µg/mL,0.4 µg/mL,0.2 µg/mL,ED50 (Streptococcus pyogenes [4]): 10 mg/kg; ED50 (Streptococcus pyogenes [5]): 1 mg/kg
CCNC(C)C1CCN(c2cc3c(c(N)c2F)c(=O)c(C(=O)O)cn3C2CC2)C1 (racemic),–,–,–,–,–,5 mg/kg,–,–,–,–,0.1 µg/mL,0.013 µg/mL,0.013 µg/mL,0.025 µg/mL,0.05 µg/mL,0.2 µg/mL,0.05 µg/mL,0.1 µg/mL,1.6 µg/mL,0.8 µg/mL,ED50 (Streptococcus pyogenes [5]): 1 mg/kg
"CCN[C@@H](C)[C@@H]1CCN(c2c(F)c(N)c3c(=O)c(C(=O)O)cn(C4CC4)c3c2F)C1 (stereo in doubt; 32H-S,S)",0.4 µg/mL,0.2 µg/mL,0.05 µg/mL,0.05 µg/mL,0.1 µg/mL,13 mg/kg,0.4 µg/mL,0.2 µg/mL,3.1 µg/mL,9 mg/kg,–,–,–,–,–,–,–,0.2 µg/mL,–,–,MIC (Providencia rettgeri): 1.6 µg/mL
CCN[C@@H](C)[C@H]1CCN(c2cc3c(cc2F)c(=O)c(C(=O)O)cn3C2CC2)C1,–,–,–,–,–,–,–,–,–,–,0.4 µg/mL,0.4 µg/mL,0.4 µg/mL,0.4 µg/mL,0.8 µg/mL,0.8 µg/mL,0.8 µg/mL,0.4 µg/mL,12.5 µg/mL,1.6 µg/mL,–
CN[C@@H](C)[C@@H]1CCN(c2nc3c(cc2F)c(=O)c(C(=O)O)cn3C2CC2)C1,0.1 µg/mL,0.1 µg/mL,0.1 µg/mL,0.05 µg/mL,0.2 µg/mL,11 mg/kg,0.2 µg/mL,0.2 µg/mL,1.6 µg/mL,5 mg/kg,–,–,–,–,–,–,–,–,–,–,MIC (Escherichia coli): 0.1 µg/mL; MIC (Providencia rettgeri): 0.8 µg/mL
CN[C@@H](C)[C@H]1CCN(c2cc3c(cc2F)c(=O)c(C(=O)O)cn3C2CC2)C1,–,–,–,–,–,–,–,–,–,–,0.4 µg/mL,0.4 µg/mL,0.4 µg/mL,0.2 µg/mL,1.6 µg/mL,0.8 µg/mL,0.8 µg/mL,0.4 µg/mL,6.3 µg/mL,3.1 µg/mL,–
